Bioassay records (PubChem BioAssay)
Hsp70 activator: switches on Hsp70 transcription | HeLa Hsp70 promoter luciferase reporter, luminescence; scaled: vehicle 0, proteasome-inhibitor control 100% | activation, % at 10 µM | 200,000 tested, 0.04% active;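 active = activation above the mean across all tested compounds plus 3 SD, cutoff set per campaign, cut at about 5.5% in these data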
Insulin prom up: MIN6 insulin promoter up-regulation | z-score at 5 µM | AID 1625 | 190,000 tested, 0.3% active | MIN6 insulin promoter-GFP reporter, high-content imaging; hits give high values;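 active = z-score above 3 at 5 µM with at least 500 cells counted in the well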
Insulin prom inh: TRM-6 insulin promoter activity inhibition; TRM-6 cells (human fetal islet line), insulin promoter-eGFP reporter, imaging; reporter expression induced with tamoxifen; inhibition, % at 2 µM; 130,000 tested, 0.9% active; AID 1273;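 active = inhibition above the mean plus 3 SD, with well images judged a real hit on visual review, cut at about 60% in these data, passing the limit was not always enough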
Wee1 degr inh: human Wee1 degradation inhibition, primary screen | HeLa Luc-Wee1K328M stability, luciferase luminescence; 100% = proteasome inhibitor MG132 effect | 220,000 tested, 1.2% active | P30291 | reporter increase, % at 5 µM;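 active = activation above the mean of all tested compounds plus 3 SD, set per screening run, cut at about 8.8% in these data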;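 also: cells exposed to compound for 20 h before luminescence read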
RBBP9 inhibitor: inhibitors of human serine hydrolase RBBP9 | O75884 | recombinant RBBP9, FP-Rh probe fluorescence polarization | inhibition, % at 7.94 µM | 220,000 tested, 0.2% active | AID 1515;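 active = inhibition above the campaign mean of all tested compounds plus 3 SD, cut at about 14% in these data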
Target sequence (O75884 whole entry, looked up): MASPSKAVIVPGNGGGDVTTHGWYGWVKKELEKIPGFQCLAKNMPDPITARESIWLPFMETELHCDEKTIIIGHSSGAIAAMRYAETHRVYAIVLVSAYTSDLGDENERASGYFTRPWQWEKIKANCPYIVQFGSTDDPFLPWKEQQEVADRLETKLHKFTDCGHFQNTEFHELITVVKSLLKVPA
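Controls: DMSO-treated enzyme wells and wells lacking RBBP9 | Material: RBBP9 protein | Technique: Fluorescence polarization | Replication: Single well per compound, no replicates | Buffer or medium: Tris-NaCl-Pluronic buffer, pH 8.0 | Timing: 30 min compound preincubation, 45 min probe labeling, 25 °C | Read-out basis: Percent inhibition from mP, scaled between DMSO and no-protein wells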
MDM2 E3 inh: blocks human Mdm2 ubiquitin ligase activity; Q00987; cell-based MDM2 ubiquitination luciferase reporter, 2 h; 0 = plate control, 100 = twice control, blank-subtracted; signal enhancement, % at 5 µM; 210,000 tested, 0.11% active; AID 1230;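 active = signal enhancement of 30% or more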;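 also: luminescence tracks abundance of the self-degrading MDM2-luciferase fusion protein; higher signal means inhibition of MDM2 E3 ligase activity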
Target sequence (Q00987 whole entry, looked up, the tested form may be a part): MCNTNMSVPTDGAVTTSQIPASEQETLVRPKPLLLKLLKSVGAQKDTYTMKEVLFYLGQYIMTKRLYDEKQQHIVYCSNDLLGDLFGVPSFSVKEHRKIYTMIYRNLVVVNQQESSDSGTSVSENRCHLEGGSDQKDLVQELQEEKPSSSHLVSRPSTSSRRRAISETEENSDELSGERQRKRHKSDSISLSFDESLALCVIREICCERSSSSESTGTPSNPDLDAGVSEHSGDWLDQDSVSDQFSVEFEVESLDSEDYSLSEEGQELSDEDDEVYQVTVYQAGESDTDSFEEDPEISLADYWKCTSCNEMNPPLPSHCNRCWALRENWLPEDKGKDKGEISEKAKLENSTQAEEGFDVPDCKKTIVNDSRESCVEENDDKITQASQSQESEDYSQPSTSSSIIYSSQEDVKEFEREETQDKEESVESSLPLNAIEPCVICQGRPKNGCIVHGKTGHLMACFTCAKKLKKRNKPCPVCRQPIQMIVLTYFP
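Assay system: stable mammalian line carrying autodegrading MDM2–luciferase fusion reporter; amount: 2000 cells seeded into each well; buffer or medium: DMEM; benchmarks: plate control and blank wells; signal: luciferase luminescence; timing: 2 h compound exposure at 37 °C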
Numbers stand for hits; – = inactive; · = no result given; ! = repeats disagree. A selection: hits, their analogues and other compounds. The true share with any hit is near 2.2%.

SMILES	Hsp70 activator	Insulin prom up	Insulin prom inh	Wee1 degr inh	RBBP9 inhibitor	MDM2 E3 inh
COc1ccc(-c2cc(C(=O)Nc3ccccc3SC)no2)cc1	–	–	–	–	–	–
CCOC(=O)C1CCCN(C2CC(=O)N(c3ccc(C)cc3)C2=O)C1 (stereo not given)	–	–	68	–	–	–
CCCC(=O)c1cc(F)c(N2CCOCC2)cc1C	–	–	·	–	–	–
C/C(=N\NC(=O)c1ccn(C)n1)c1ccc(NC(=O)C2CCCC2)cc1	–	–	71	–	–	–
CC(C)CN(Cc1cc(=O)oc2cc(-c3ccccc3)c(O)cc12)CC(C)C	·	–	·	9.3	–	–
O=Cc1ccccc1OCc1nnsc1Cl	–	–	–	–	–	–
CC(=O)C1=C(O)C(=O)N(c2ccc(C)cc2)C1c1ccc([N+](=O)[O-])cc1 (stereo not given)	–	–	·	–	–	–
COc1ccc2cc(C(=O)OC(C)C)sc(=O)c2c1OC	–	·	71	–	–	–
COc1ccc(C(=O)NN2CCCCC2)cc1OC	–	–	–	–	–	–
CC1CC1C(=O)OCC(=O)NC(=O)NC12CC3CC(CC(C3)C1)C2 (stereo not given)	–	–	100.0	–	–	–
O=C(/C(C=Nc1cc2c(oc1=O)CCCC2=O)=C(\O)c1ccccc1)c1ccccc1	–	–	·	–	–	–
COCCCN1C(=O)c2ccccc2C1C(=O)NC1CCCCCC1 (stereo not given)	–	–	–	–	–	–
Cc1ccc(NC(=O)Cn2nc(C)c(S(=O)(=O)N(C)C)c2C)cc1	–	–	·	–	–	–
Nc1ccc(C(=O)OCC(=O)Nc2ccc3c(c2)OCO3)cc1[N+](=O)[O-]	–	–	–	11	–	–
O=Cc1ccc(-c2cccc([N+](=O)[O-])c2)o1	·	–	·	10	–	–
CCCC1=C(C(=O)OCC)C(c2cc(Cl)cc(OC)c2OCc2ccccc2)NC(=O)N1 (stereo not given)	–	·	–	–	–	–
CNC(=O)CSc1nnc(C(C)C)n1C	–	–	·	–	–	–
CN(C)CCCNC1=CC(=O)CC(c2ccccc2)C1 (stereo not given)	–	–	83.3	–	–	–
CC(C)Oc1ccc(CNC(=S)N/N=C/c2cccnc2)cc1	–	–	·	9.2	–	–
N#CC(=C1CCCC1)c1nc(-c2ccccc2)cs1	–	–	–	–	–	–
Cc1ccc(OCC(O)CNS(=O)(=O)c2ccccc2C(=O)N2CCCCC2)cc1 (stereo not given)	–	–	–	–	–	–
COc1ccc(OC)c2[nH]c(=O)c(CCNC(=O)c3ccc(Br)o3)cc12	–	–	86	–	–	–
CS(=O)(=O)N1CCC(C(=O)Nc2ccc(OCc3ccccc3)cc2)CC1	–	–	71.0	–	–	–
Cc1ccc(CSCC(=O)NCc2ccco2)cc1	–	–	–	–	–	–
Cc1ccn(CCSCC(=O)O)n1	–	–	–	–	–	–
SMILES	Hsp70 activator	Insulin prom up	Insulin prom inh	Wee1 degr inh	RBBP9 inhibitor	MDM2 E3 inh
O=C(c1cncc(Br)c1)N1CCc2ccccc2C1	–	–	86	–	–	–
Cc1ccc(S(=O)(=O)N2CCOCC2)cc1NC(=O)CN(C)C1CCS(=O)(=O)C1 (stereo not given)	·	–	·	9.0	–	·
O=C(CSCc1ccccc1)N1CCN(c2ccccc2)CC1	–	–	–	9.0	–	–
CCN(CC)C(=O)CSc1nc2ncccc2[nH]1	–	–	–	–	–	–
CC(C)CNC(=O)NC(=O)COc1ncnc2sccc12	–	–	–	9.4	–	–
CCCN1Cc2cccc(C(=O)NCc3ccc(C)cc3)c2C1=O	–	–	·	9.3	–	–
Cc1ccc(N=C2NC(=O)/C(=C/c3cn(C)c4ccccc34)S2)cc1C	–	3	·	–	–	–
CC(=O)/C(=N/Nc1ccccc1[N+](=O)[O-])N1CCCc2ccccc21	·	–	·	–	–	–
Cc1ccc(NC(=O)CSc2nnc(Cc3ccccc3)o2)cc1	–	–	–	11	–	–
CCN1C(=O)C(CC(=O)Nc2ccc(OC)cc2)N(CCCN2CCN(c3ccc(OC)cc3)CC2)C1=S (stereo not given)	–	–	–	–	–	–
O=[N+]([O-])c1ccc(N2CCN(C(=S)Nc3ccc(F)cc3)CC2)cc1	–	–	–	–	–	–
CCc1ccc(C2NC(=S)NC3=C2C(=O)N(c2ccccc2OC)C(c2ccc(CC)cc2)N3)cc1 (stereo not given)	–	–	·	–	–	–
C/C(=N/NC(=O)c1ccoc1C)c1ccc(NC(=O)C2CCCC2)cc1	–	–	–	–	–	–
COc1cc(C(=O)Nc2cccc(-c3nc4cc(C)ccc4o3)c2)cc(OC)c1OC	–	–	71	–	–	–
Cc1ccc(-c2csc(NC(=O)CSc3nc4ccccc4c(=O)n3CCCN(C)C)n2)cc1	–	–	·	–	–	–
O=C(C(=O)N1CCN(c2ccccc2)CC1)c1c[nH]c2ccccc12	–	–	·	11	–	–
CN1CC(c2ccc(C#N)cc2)C2(COc3ccccc3C2=O)C12C(=O)Nc1ccccc12 (stereo not given)	–	·	–	–	–	–
O=C(Nc1cccc(NC(=O)C2CCCO2)c1)c1ccco1 (stereo not given)	–	–	·	–	–	–
Cc1cc(N(CCO)CCO)nc(-n2nc(C)cc2C)n1	–	–	–	–	–	–
O=C1CN(C(=O)COc2ncnc3ccccc23)c2ccccc2N1	–	4	–	–	–	–
O=C(Nc1ccc(Cl)cc1)N1CCc2ccccc2C1	–	–	–	9.7	–	–
NC(=O)COC(=O)c1ccc(-c2ccccc2)cc1	–	–	·	–	–	–
CCOC(=O)Cn1c(=O)c(-c2cc(Br)ccc2N)nc2ccccc21	·	6.82	·	–	–	·
CCOc1ccc(N=Nc2c(=O)[nH]n3c(=O)cc(C)[nH]c23)cc1	–	·	–	–	32	–
Cn1nnnc1SCC1=C(C(=O)O)N2C(=O)C(NC(=O)C3CC3c3ccccc3)C2SC1 (stereo not given)	–	–	–	11	–	–
SMILES	Hsp70 activator	Insulin prom up	Insulin prom inh	Wee1 degr inh	RBBP9 inhibitor	MDM2 E3 inh
Cc1c(/C=N/NC(=O)C(C)(C)Oc2ccc(Cl)cc2)cnn1C	–	–	–	9.9	–	–
O=C1C2=C(NC(=S)NC2c2ccc(Cl)cc2)NC(c2ccc(Cl)cc2)N1c1ccc(Cl)cc1 (stereo not given)	–	–	–	10	–	–
CCS(=O)(=O)CCSc1nc(C)cc(C)n1	–	–	·	–	–	–
O=C(CSc1nc2c(c(=O)n1-c1ccccc1)SCC2)NCC1CCCO1 (stereo not given)	·	–	·	–	–	–
NCCOc1ccccc1-c1ccccc1	–	–	·	–	–	–
N/C(COc1cccc(Cl)c1)=N\NS(=O)(=O)c1ccccc1	–	–	–	–	–	–
CCOC(=O)Nc1ccc2c(c1)N(C(=O)N1CCN(C)CC1)c1ccccc1CC2	–	–	·	–	–	–
